From ChEMBL document CHEMBL2203169, “Effect of allyl sulfides from garlic essential oil on intracellular ca2+ levels in renal tubular cells” (J Nat Prod, 2012)
The source made the active and inactive calls. The calls are words filed in the database; no cut-off is given here.

Experiments:
MDCK [1] = experiment: Cell cycle arrest in MDCK cells assessed as accumulation at G1 phase at 100 uM after 16 hrs by flow cytometric analysis (reference value: 55.7%); type: functional, Canis lupus familiaris
MDCK [2] = experiment: Cytotoxicity against MDCK cells assessed as decrease in cell viability after 16 hrs by tetrazolium salt WST-1 assay; type: functional, cell-based; settings: Canis lupus familiaris
Procedure, shortened: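 MDCK cells plated at 1 × 10^4 per well and grown 24 h to 70% confluence, then exposed 16 h to compound (0–2 mM range). Cells washed, then incubated 2 h at 37 °C with WST-1; absorbance read at 450 nm. Values expressed as percent of vehicle control (0.1% DMSO). n = 5.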

MDCK [3] = experiment: Cell cycle arrest in MDCK cells assessed as accumulation at G2/M phase at 100 uM after 16 hrs by flow cytometric analysis (reference value: 19.8%); type: functional, Canis lupus familiaris
MDCK [4] = experiment: Induction of intracellular calcium level in MDCK cells at 50 uM by Fura-2 in presence of calcium relative to diallyl trisulfide; type: functional, Canis lupus familiaris
MDCK [5] = experiment: Cell cycle arrest in MDCK cells assessed as accumulation at subG1 phase at 100 uM after 16 hrs by flow cytometric analysis (reference value: 0.5%); type: functional, Canis lupus familiaris
MDCK [6] = experiment: Cell cycle arrest in MDCK cells assessed as accumulation at S phase at 100 uM after 16 hrs by flow cytometric analysis (reference value: 24.5%); type: functional, Canis lupus familiaris
MDCK [7] = experiment: Induction of intracellular calcium level in MDCK cells assessed as net peak value at 10 uM by Fura-2 in calcium free medium; type: functional, Canis lupus familiaris
Procedure, shortened: (§1)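 Fura-2-loaded MDCK suspension (0.5 million cells/mL) in Ca2+-free medium, where CaCl2 was replaced by 0.1 mM EGTA; 25 °C, stirred cuvette. Signals recorded at 340/380 nm excitation and 510 nm emission every 1 s. Store depletion used 1 μM thapsigargin, applied before compound or after 220 s compound preincubation. Phospholipase C tests used 10 μM ATP and 2 μM U73122. [Ca2+]i calculated with Kd 155 nM. Means ± SEM, n = 5.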

MDCK [8] = experiment: Induction of intracellular calcium level in MDCK cells at 100 uM by Fura-2 in calcium free medium in presence of phospholipase C inhibitor U73122; settings: Canis lupus familiaris
MDCK [9] = experiment: Induction of intracellular calcium level in MDCK cells at 10 uM by Fura-2 in calcium free medium in presence of 10 uM U73343 inactive analogue of U73122 phospholipase C inhibitor; type: functional, cell-based; settings: Canis lupus familiaris
Procedure, shortened: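 MDCK cells were trypsinized, recovered 1 h, then loaded with 2 μM fura-2/AM for 30 min at 25 °C. They were read in a stirred cuvette at 25 °C (0.5 million cells/mL) in Ca2+-free medium with 0.1 mM EGTA in place of CaCl2. Ex 340/380 nm, em 510 nm, 1 s intervals. Pretreatment was 2 μM U73122 or 10 μM U73343 before ATP. Kd 155 nM; n=5.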

MDCK [10] = experiment: Induction of intracellular calcium level in MDCK cells at 100 uM by Fura-2 in presence of calcium and 10 nM phorbol myristate acetate protein kinase C activator; type: functional, cell-based; settings: Canis lupus familiaris
Procedure, shortened: (§2)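 Fura-2-loaded MDCK cells in Ca2+-containing medium (2 mM CaCl2, pH 7.4) at 25 °C, pretreated with 10 nM phorbol myristate acetate or 2 μM GF109203X before 100 μM compound. [Ca2+]i was read from the 340/380 nm fura-2 ratio. n = 5.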

MDCK [11] = experiment: Induction of intracellular calcium level in MDCK cells at 100 uM by Fura-2 in calcium free medium in presence of endoplasmic reticulum Ca2+-ATPase inhibitor thapsigargin; type: functional, cell-based; settings: Canis lupus familiaris; procedure, shortened: as §1
MDCK [12] = experiment: Induction of intracellular calcium level in MDCK cells at 100 uM assessed as calcium influx by Fura-2 in presence of calcium and 1 uM diltiazem L-type calcium channel blocker; type: functional, cell-based; settings: Canis lupus familiaris
Procedure, shortened: (§3)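 Fura-2-loaded MDCK cells in Ca2+-containing medium at 25 °C, pretreated 1 min with the 1 μM L-type blocker before 100 μM compound was added at 30 s. Response taken as net area under the [Ca2+]i curve from 30 to 250 s, expressed as percent of unblocked control. Means ± SEM of five experiments.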

MDCK [13] = experiment: Induction of intracellular calcium level in MDCK cells at 100 uM by Fura-2 in presence of calcium and 1 uM nicardipine L-type calcium channel blocker; type: functional, cell-based; settings: Canis lupus familiaris; procedure, shortened: as §3
MDCK [14] = experiment: Induction of intracellular calcium level in MDCK cells at 100 uM preincubated 220 secs by Fura-2 in calcium free medium in presence of endoplasmic reticulum Ca2+-ATPase inhibitor thapsigargin; type: functional, cell-based; settings: Canis lupus familiaris; procedure, shortened: as §1
MDCK [15] = experiment: Induction of intracellular calcium level in MDCK cells at 100 uM assessed as calcium influx by Fura-2 in presence of calcium and 1 uM verapamil L-type calcium channel blocker; type: functional, cell-based; settings: Canis lupus familiaris; procedure, shortened: as §3
MDCK [16] = experiment: Induction of intracellular calcium level in MDCK cells at 1 uM by Fura-2 in presence of extracellular calcium; settings: Canis lupus familiaris
MDCK [17] = experiment: Induction of intracellular calcium level in MDCK cells assessed as sustained phase at 100 uM within 250 secs by Fura-2 in presence of extracellular calcium; type: functional, cell-based; settings: Canis lupus familiaris
Procedure, shortened: (§4)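 Trypsinized cells recovered 1 h, then loaded with 2 μM fura-2/AM for 30 min at 25 °C. Cells washed and resuspended in Ca2+-containing medium (2 mM CaCl2, 2 mM HEPES, pH 7.4); 0.5 million cells/mL in a stirred cuvette at 25 °C. Compound added at 30 s and recorded to 250 s. Excitation at 340/380 nm, emission at 510 nm. Calibration used Triton X-100 then 10 mM EGTA; Kd 155 nM. n = 5.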

MDCK [18] = experiment: Induction of intracellular calcium level in MDCK cells at 25 to 100 uM by Fura-2 in presence of extracellular calcium; type: functional, cell-based; settings: Canis lupus familiaris; procedure, shortened: as §4
MDCK [19] = experiment: Induction of intracellular calcium level in MDCK cells assessed as rise in fura-2 340/380 excitation signal ratio at 100 uM treated at 30 secs by Fura-2 in presence of extracellular calcium; type: functional, cell-based; settings: Canis lupus familiaris; procedure, shortened: as §4
MDCK [20] = experiment: Induction of intracellular calcium level in MDCK cells at 100 uM by Fura-2 in presence of calcium and 2 uM GF109203 X acetate protein kinase C inhibitor; type: functional, cell-based; settings: Canis lupus familiaris; procedure, shortened: as §2

Row | Structure (SMILES) | Activity (MDCK [1]) [%] | Activity (MDCK [2]) | IC50 (MDCK [2]) [µM] | Activity (MDCK [3]) [%] | Activity (MDCK [5]) [%] | Activity (MDCK [6]) [%] | Activity (MDCK [8]) | other results
1 | C=CCSSCC=C [DIALLYLDISULFIDE] | 53.3 | Dose-dependent effect | 1820 | 20 | 7.1 | 26.8 |  | Activity (MDCK [4]): 45.6%
2 | C=CCSCC=C [DIALLYL SULFIDE] | 53.3 | Dose-dependent effect | 3260 | 19 | 1.1 | 27.7 |  | Activity (MDCK [4]; Canis lupus familiaris): inactive
3 | Nc1ncnc2c1ncn2[C@@H]1O[C@H](COP(=O)(O)OP(=O)(O)OP(=O)(O)O)[C@@H](O)[C@H]1O [ADENOSINE TRIPHOSPHATE] |  |  |  |  |  |  | inactive | Activity (MDCK [7]): 132 nM; Activity (MDCK [9]): Active
4 | C=CCSSSCC=C [ALLITRIDIN] | 26.8 |  | 50 | 38.6 | 33.1 | 34.6 | Active | Activity (MDCK [10]): Active; Activity (MDCK [11]): inactive; Activity (MDCK [12]): Active; Activity (MDCK [13]): inactive; Activity (MDCK [14]): inactive; Activity (MDCK [15]): Active; Activity (MDCK [16]): inactive; Activity (MDCK [17]): Active; Activity (MDCK [18]): Dose-dependent effect; Activity (MDCK [19]): Active; Activity (MDCK [20]): Active
